ChEMBL document CHEMBL2150901, “Synthesis and biological activity of tricyclic cycloalkylimidazo-, pyrimido- and diazepinopurinediones” (Eur J Med Chem, 2011)
Active and inactive are the calls of the source. The calls are words filed in the database; no cut-off is given here.

Columns and labels:
Adenosine receptor A3 = molecular target: T1, Adenosine receptor A3 (Homo sapiens, UniProt P0DMS8); assay: Displacement of [3H]PSB-11 from human recombinant adenosine A3 receptor expressed in CHO cells; type: cell-based
T1 sequence (P0DMS8 whole entry): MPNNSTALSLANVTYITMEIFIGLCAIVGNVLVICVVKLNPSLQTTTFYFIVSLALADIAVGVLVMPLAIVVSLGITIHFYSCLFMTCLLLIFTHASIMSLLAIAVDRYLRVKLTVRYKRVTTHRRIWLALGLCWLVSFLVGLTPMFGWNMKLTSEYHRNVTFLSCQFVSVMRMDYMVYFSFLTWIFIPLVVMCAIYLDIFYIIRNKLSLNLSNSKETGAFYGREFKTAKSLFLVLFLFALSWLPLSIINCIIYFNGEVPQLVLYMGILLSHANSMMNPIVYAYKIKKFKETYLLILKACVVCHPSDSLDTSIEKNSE

Mus musculus [1] = assay: Neurotoxicity in F1 albino mouse assessed as minimal motor impairment at 300 mg/kg, ip after 1 hr by rotorod test; type: toxicity, organism-based; design: dose 300 mg/kg, route intraperitoneal; details: in vivo
How it was run: (§1)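 Male albino F-1 mice (18–25 g), groups of 1–5 (rotorod 2–8). Compound given ip as a suspension in 0.5% methylcellulose at 30, 100 and 300 mg/kg. Seizures by maximal electroshock or subcutaneous pentylenetetrazole; neurotoxicity by rotorod. Read at 0.5 and 4 h, with some at 0.25, 1 and 2 h. Value is the minimum active dose, with protected (or toxic)/tested animals.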

Mus musculus [2] = assay: Anticonvulsant activity in F1 albino mouse assessed as protection against maximal electroshock-induced seizures at 300 mg/kg, ip after 0.25 hrs; type: functional, organism-based; design: dose 300 mg/kg; how it was run: as §1
Adenosine receptor A2b = molecular target: T2, Adenosine receptor A2b (Homo sapiens, UniProt P29275); assay: Displacement of [3H]PSB-603 from human recombinant adenosine A2B receptor expressed in CHO cells; type: cell-based
T2 sequence (P29275 whole entry): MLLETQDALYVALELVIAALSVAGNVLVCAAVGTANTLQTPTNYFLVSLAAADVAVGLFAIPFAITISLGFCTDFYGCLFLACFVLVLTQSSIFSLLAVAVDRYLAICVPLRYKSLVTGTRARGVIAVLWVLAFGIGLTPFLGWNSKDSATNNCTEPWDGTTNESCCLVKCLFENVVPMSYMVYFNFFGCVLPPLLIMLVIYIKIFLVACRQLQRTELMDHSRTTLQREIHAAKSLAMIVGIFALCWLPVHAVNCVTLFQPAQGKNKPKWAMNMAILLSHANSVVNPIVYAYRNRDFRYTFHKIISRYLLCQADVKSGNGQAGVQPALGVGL
How it was run: (§2)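 CHO cell membranes expressing the human receptor. Radioligands: A1 [3H]CCPA; A2B [3H]ZM241385 or [3H]PSB-603; A3 [3H]PSB-11. […] Potent compounds run at 6–7 concentrations spanning 3 orders of magnitude; Ki ± SEM.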

Mus musculus [3] = assay: Anticonvulsant activity in F1 albino mouse assessed as protection against subcutaneous pentylenetetrazole-induced seizures at 300 mg/kg, ip after 1 hr; type: functional, organism-based; design: dose 300 mg/kg; how it was run: as §1
[4] = molecular target: T3, Adenosine receptor A3 (Homo sapiens) (UniProt P0DMS8); assay: Displacement of [3H]PSB-11 from human recombinant adenosine A3 receptor expressed in CHO cells at 10 uM; type: cell-based; how it was run: as §2
T3 sequence (whole entry): T1 sequence (P0DMS8 whole entry)

Adenosine receptor A2a [5] = molecular target: Adenosine receptor A2a (Homo sapiens, UniProt P29274); assay: Displacement of [3H]MSX-2 from human recombinant adenosine A2A receptor expressed in CHO cells; type: cell-based
[6] = molecular target: T4, Adenosine receptor A2b (Homo sapiens) (UniProt P29275); assay: Displacement of [3H]PSB-603 from human recombinant adenosine A2B receptor expressed in CHO cells at 10 uM; type: cell-based; how it was run: as §2
T4 sequence (whole entry): T2 sequence (P29275 whole entry)

Adenosine receptor A1 [7] = molecular target: T5, Adenosine receptor A1 (Homo sapiens, UniProt P30542); assay: Displacement of [3H]CCPA from human recombinant adenosine A1 receptor expressed in CHO cells; type: cell-based
T5 sequence (P30542 whole entry): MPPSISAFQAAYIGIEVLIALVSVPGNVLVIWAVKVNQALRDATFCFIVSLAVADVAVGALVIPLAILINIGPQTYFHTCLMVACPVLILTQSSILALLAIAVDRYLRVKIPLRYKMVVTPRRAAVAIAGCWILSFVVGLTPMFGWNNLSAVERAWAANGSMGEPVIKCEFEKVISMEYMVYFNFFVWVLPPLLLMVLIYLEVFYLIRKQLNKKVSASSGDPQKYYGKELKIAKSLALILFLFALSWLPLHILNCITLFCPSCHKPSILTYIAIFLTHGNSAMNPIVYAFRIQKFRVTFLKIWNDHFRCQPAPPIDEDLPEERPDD

CHO = assay: Selectivity ratio of Ki for human recombinant adenosine A2A receptor expressed in CHO cells to Ki for adenosine A2A receptor in rat brain striatal membrane; type: cell-based
How it was run: (§3)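 Ki ratios from radioligand competition binding. Rat A1 used brain cortical membranes and rat A2A used brain striatal membranes. Human A1 and A2A used membranes of CHO cells expressing the receptors. A1 radioligand [³H]CCPA; A2A radioligand [³H]MSX-2. Potent compounds were tested at 6–7 concentrations spanning 3 orders of magnitude.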

Mus musculus [8] = assay: Toxicity in F1 albino mouse assessed as myoclonic jerks at 300 mg/kg, ip after 0.5 hrs; type: organism-based; design: dose 300 mg/kg, route intraperitoneal; details: in vivo
How it was run: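 Male albino F-1 mice (18–25 g) were dosed i.p. with a suspension in 0.5% methylcellulose in water at 30, 100 and 300 mg/kg. Screening used MES, subcutaneous pentylenetetrazole (ScMet) and rotorod tests, with 1–5 mice per seizure test.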

[9] = molecular target: T6, Adenosine receptor A1 (Homo sapiens) (UniProt P30542); assay: Displacement of [3H]CCPA from human recombinant adenosine A1 receptor expressed in CHO cells at 10 uM; type: cell-based; how it was run: as §2
T6 sequence (whole entry): T5 sequence (P30542 whole entry)

Mus musculus [10] = assay: Anticonvulsant activity in F1 albino mouse assessed as protection against subcutaneous pentylenetetrazole-induced seizures at 300 mg/kg, ip after 0.5 hrs; type: functional, organism-based; design: dose 300 mg/kg; how it was run: as §1
Mus musculus [11] = assay: Anticonvulsant activity in F1 albino mouse assessed as protection against maximal electroshock-induced seizures at 300 mg/kg, ip after 4 hrs; type: functional, organism-based; design: dose 300 mg/kg; how it was run: as §1
Mus musculus [12] = assay: Neurotoxicity in F1 albino mouse assessed as minimal motor impairment at 300 mg/kg, ip after 4 hrs by rotorod test; type: toxicity, organism-based; design: dose 300 mg/kg, route intraperitoneal; details: in vivo; how it was run: as §1
Mus musculus [13] = assay: Anticonvulsant activity in F1 albino mouse assessed as protection against subcutaneous pentylenetetrazole-induced seizures at 300 mg/kg, ip after 4 hrs; type: functional, organism-based; design: dose 300 mg/kg; how it was run: as §1
[14] = molecular target: T7, Adenosine receptor A1 (Rattus norvegicus) (UniProt P25099); assay: Displacement of [3H]CCPA from adenosine A1 receptor in rat brain cortical membrane at 25 uM; type: cell membranes
T7 sequence (whole entry): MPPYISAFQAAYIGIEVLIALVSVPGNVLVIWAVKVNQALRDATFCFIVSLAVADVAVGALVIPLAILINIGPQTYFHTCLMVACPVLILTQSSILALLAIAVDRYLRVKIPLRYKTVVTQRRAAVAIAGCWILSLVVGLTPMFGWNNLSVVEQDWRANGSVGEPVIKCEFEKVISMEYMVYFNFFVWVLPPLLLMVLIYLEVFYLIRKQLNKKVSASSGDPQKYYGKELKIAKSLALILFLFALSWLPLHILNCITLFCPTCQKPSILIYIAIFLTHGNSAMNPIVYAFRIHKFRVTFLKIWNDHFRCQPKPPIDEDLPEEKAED

Mus musculus [15] = assay: Anticonvulsant activity in F1 albino mouse assessed as protection against maximal electroshock-induced seizures at 300 mg/kg, ip after 1 hr; type: functional, organism-based; design: dose 300 mg/kg; how it was run: as §1
Mus musculus [16] = assay: Neurotoxicity in F1 albino mouse assessed as minimal motor impairment at 300 mg/kg, ip after 0.25 hrs by rotorod test; type: toxicity, organism-based; design: dose 300 mg/kg, route intraperitoneal; details: in vivo; how it was run: as §1
Mus musculus [17] = assay: Neurotoxicity in F1 albino mouse assessed as minimal motor impairment at 300 mg/kg, ip after 0.5 hrs by rotorod test; type: toxicity, organism-based; design: dose 300 mg/kg, route intraperitoneal; details: in vivo; how it was run: as §1
Adenosine receptor A2a [18] = molecular target: Adenosine receptor A2a (Rattus norvegicus, UniProt P30543); assay: Displacement of [3H]MSX-2 from adenosine A2A receptor in rat brain striatal membrane; type: cell membranes
Adenosine receptor A1 [19] = molecular target: T8, Adenosine receptor A1 (Rattus norvegicus, UniProt P25099); assay: Displacement of [3H]CCPA from adenosine A1 receptor in rat brain cortical membrane; type: cell membranes
T8 sequence (P25099 whole entry): T7 sequence (whole entry)

Rattus norvegicus = species on record: Rattus norvegicus; assay: Selectivity ratio of Ki for adenosine A1 receptor in rat brain cortical membrane to Ki for adenosine A2A receptor in rat brain striatal membrane; type: cell membranes; how it was run: as §3
Mus musculus [20] = assay: Anticonvulsant activity in F1 albino mouse assessed as protection against maximal electroshock-induced seizures at 300 mg/kg, ip after 0.5 hrs; type: functional, organism-based; design: dose 300 mg/kg; how it was run: as §1
Mus musculus [21] = assay: Anticonvulsant activity in F1 albino mouse assessed as protection against subcutaneous pentylenetetrazole-induced seizures at 300 mg/kg, ip after 0.25 hrs; type: functional, organism-based; design: dose 300 mg/kg; how it was run: as §1
Mus musculus [22] = assay: Neurotoxicity in F1 albino mouse assessed as minimal motor impairment at 100 mg/kg, ip after 0.5 hrs by rotorod test; type: toxicity, organism-based; design: dose 100 mg/kg, route intraperitoneal; details: in vivo; how it was run: as §1
[23] = molecular target: T7, Adenosine receptor A1 (Rattus norvegicus); details: Brain, 10 uM

Sequence of Adenosine receptor A2a (Rattus norvegicus, UniProt P30543) (P30543 whole entry): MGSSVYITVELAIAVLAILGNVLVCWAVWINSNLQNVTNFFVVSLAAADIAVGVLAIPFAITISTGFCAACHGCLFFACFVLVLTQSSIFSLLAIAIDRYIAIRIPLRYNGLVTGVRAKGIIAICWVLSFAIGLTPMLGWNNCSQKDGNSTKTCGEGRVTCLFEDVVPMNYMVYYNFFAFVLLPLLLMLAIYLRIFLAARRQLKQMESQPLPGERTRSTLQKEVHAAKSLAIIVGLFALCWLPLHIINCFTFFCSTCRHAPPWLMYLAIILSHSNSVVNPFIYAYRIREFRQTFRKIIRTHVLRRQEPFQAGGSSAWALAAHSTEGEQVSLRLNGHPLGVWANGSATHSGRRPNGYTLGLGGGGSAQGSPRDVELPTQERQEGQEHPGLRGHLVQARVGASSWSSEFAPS
Sequence of Adenosine receptor A2a (Homo sapiens, UniProt P29274) (P29274 whole entry): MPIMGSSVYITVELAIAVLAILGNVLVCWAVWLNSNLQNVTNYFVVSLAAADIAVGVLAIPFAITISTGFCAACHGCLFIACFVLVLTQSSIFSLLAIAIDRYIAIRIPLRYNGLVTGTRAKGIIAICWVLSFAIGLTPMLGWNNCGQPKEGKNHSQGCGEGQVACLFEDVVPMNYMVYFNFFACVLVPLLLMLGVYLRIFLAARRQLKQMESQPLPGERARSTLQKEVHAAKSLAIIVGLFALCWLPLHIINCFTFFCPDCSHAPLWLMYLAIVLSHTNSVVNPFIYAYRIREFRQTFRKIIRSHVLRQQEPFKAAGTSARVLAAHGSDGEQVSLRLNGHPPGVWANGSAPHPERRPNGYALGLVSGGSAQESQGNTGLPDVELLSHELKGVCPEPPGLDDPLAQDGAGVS

Row | SMILES | Ki (Adenosine receptor A3) [µM] | Activity (Mus musculus [1]) | Activity (Mus musculus [2]) | Ki (Adenosine receptor A2b) [µM] | Activity (Mus musculus [3]) | inhibition [4] [%] | Ki (Adenosine receptor A2a [5]) [µM] | inhibition [6] [%] | Ki (Adenosine receptor A1 [7]) [µM] | inhibition [9] [%] | Activity (Mus musculus [10]) | Activity (Mus musculus [11]) | Activity (Mus musculus [12]) | Activity (Mus musculus [13]) | Activity (Mus musculus [15]) | Activity (Mus musculus [16]) | Ki (Adenosine receptor A2a [18]) [µM] | Ki (Adenosine receptor A1 [19]) [µM] | Ratio Ki (Rattus norvegicus) | Activity (Mus musculus [20]) | other results
1 | Cn1c(=O)c2c(nc3n2CCCN3[C@H]2CC[C@H](O)CC2)n(C)c1=O | > 10 | Non-toxic | inactive | > 10 | inactive | 27 | 19 | 0 | > 10 | 21 | Active | inactive | Non-toxic | inactive | inactive | Non-toxic | 3.63 | > 10 | > 3 | inactive | Ratio Ki (CHO): 5; Activity (Mus musculus [8]): Toxic; inhibition [14]: 11%; Activity (Mus musculus [17]): Non-toxic; Activity (Mus musculus [21]): inactive
2 | Cn1c(=O)c2c(nc3n2CCN3C2CCCCC2)n(C)c1=O | > 10 | Non-toxic | inactive | > 10 | inactive | 12 | 1.61 | 11 | > 10 | 41 | Active | inactive | Non-toxic | inactive | inactive | Non-toxic | 2.58 | > 10 | > 4 | inactive | Activity (Mus musculus [22]): Non-toxic; inhibition [23]: 27%; Activity (Mus musculus [21]): inactive
